PMC11607638 (The FASEB Journal, 2024)
Where two headings read alike, the source gives them in different places. Square brackets hold non-standard residues; d marks the D form. Ends that are not written are not given here. sY = N[C@@H](Cc1ccc(OS(=O)(=O)O)cc1)C(=O)O

Tests used:
[1] = tested on: SK receptor gene SKR; test: Fura-2 calcium imaging in perifused SKR-CHO-K1 cells; assay type: cell-based, Aedes aegypti; details: for Reversibility of stimulation upon wash-out in perifused SKR-CHO-K1 cells: Figures 4, 5, 6; for Onset (lag time) of cytosolic calcium oscillations in SKR-CHO-K1 cells: at lower concentrations, Figures 4 and 5
Method in brief: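 CHO-K1 cells at 80–90% confluency were transfected in serum-free medium with pcDNA3.1(+)-SKR using jetPRIME for 24–36 h. Cells were loaded with Fura-2AM (10 µM, 50 min, 37 °C), attached to coated coverslips and perifused in HEPES buffer, pH 7.4. The 340/380 nm excitation ratio was recorded per single cell. Peptides used: SK1 300 pM–30 nM, SK2 3 nM ± devazepide 10 nM, CCK 1–100 nM. Peak area above baseline per 10 min; mean ± SEM, t-test.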

[2] = tested on: Aedes aegypti; test: Blood meal size after thoracic peptide injection; assay type: in vivo; details: 24 h
Method in brief: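 Females 3 days post-eclosion, starved 12 h before and 24 h after a 1 µL thoracic injection, then blood-fed. Each mosquito was weighed before and after the meal, and intake was taken as the weight difference. SK2 was given at 50, 100 or 150 pmol/µL against DEPC water, 30 per group. For reversal, SK2 100 µM plus proglumide 14 mM (final, 1:1 mix) was injected and intake weighed 24 h later.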

[3] = Body weight of female mosquitoes after injection; assay type: in vivo, Aedes aegypti; details: for Pre-blood meal body weight among groups: DEPC water, SK2 100 μM, SK2 + proglumide (Figure 3F left)
Method in brief: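 Females 3 days post-eclosion were starved 12 h, given a 1 µL thoracic injection, and starved a further 24 h. They were weighed on a balance immediately before the blood meal, 30 per group.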

[4] = tested on: mammalian cholecystokinin 1 receptor (CCK1R); test: Fura-2 calcium imaging in isolated rat pancreatic acini; assay type: cell-based; details: CCK 10 pM
Method in brief: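 Acini came from male Sprague-Dawley rats (250–450 g) by collagenase P digestion (0.2 g/L, 2 × 10 min, 37 °C) in HEPES-buffered saline, pH 7.4. They were loaded with Fura-2AM (10 µM, 30 min) and attached to Cell-Tak- or Matrix-Gel-coated coverslips in a perifusion chamber. The buffer was the same minus BSA, amino acids and trypsin inhibitor. Fluorescence was excited alternately at 340/380 nm and the ratio recorded over time.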

[5] = tested on: CHO-K1 cells; test: Fura-2 calcium imaging in un-transfected parental CHO-K1 cells; assay type: cell-based, Chinese hamster; details: 30 nM
Method in brief: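 Un-transfected CHO-K1 cells were grown in DMEM/F12 with 10% FBS, then loaded with Fura-2AM (10 µM, 50 min, 37 °C) and perifused on coated coverslips. They were exposed to SK1 or SK2 at 30 nM. Cytosolic calcium was followed as the 340/380 nm excitation ratio in single cells.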

[6] = tested on: Aedes aegypti; test: Blood-feeding time course after thoracic peptide injection; assay type: in vivo; details: Figure 3C
Method in brief: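 Females were given 1 µL thoracic injections of DEPC water, SK1, SK2 (200 µM) or SK1+SK2 (100 µM each, final), then kept in separate cages for 24 h, 20 per group, and offered blood. Feeding was counted as complete when a mosquito stopped and no longer moved actively. Completed feeders were recorded every 10 min until all had fed; run in triplicate.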

[7] = tested on: SK gene SK; test: qPCR of SK mRNA in mosquito head after peptide injection; assay type: in vivo, Aedes aegypti; details: after blood feeding 24 h after injection
[8] = tested on: SK receptor gene SKR; test: qPCR of SKR mRNA in mosquito head after peptide injection; assay type: in vivo, Aedes aegypti; details: after blood feeding 24 h after injection

Molecule: CN1C(=O)[C@@H](NC(=O)c2cc3ccccc3[nH]2)N=C(c2ccccc2)c2ccccc21 [devazepide, reference compound]
- Block of SK2-induced calcium increases in SKR-CHO-K1 cells (antagonism) ([1]; devazepide 10 nM + SK2 3 nM): no longer induced any calcium increases

Molecule: NCCc1ccc(O)c(O)c1 [dopamine, reference compound]
- Calcium response in SKR-CHO-K1 cells ([1]; dopamine 1 mM): no effect

Molecule: CCCN(CCC)C(=O)C(CCC(=O)O)NC(=O)c1ccccc1 (centres unmarked) [proglumide]
- Blood intake after mixed injection vs DEPC water control ([2]; proglumide 14 mM + SK2 100 μM, 1 μL): no significant difference
- Blood intake after mixed injection vs single injection of SK2 at 100 μM ([2]; proglumide 14 mM + SK2 100 μM, 1 μL, ****p < .0001 (Figure 3F)): higher
- Pre-blood meal body weight among groups [3]: No difference

Molecule: CCK: sulfated cholecystokinin octapeptide (CCK), Tocris Cookson #1166 (D[sY]MGWMDF-NH2; UniProt P06307 96-103, looked up) [reference compound]
- Calcium response in SKR-CHO-K1 cells ([1]; CCK 1 nM): no effect
- Calcium response in SKR-CHO-K1 cells ([1]; CCK 10 nM and 100 nM): clear calcium increases
- Reversibility of stimulation upon wash-out in perifused SKR-CHO-K1 cells [1]: readily washed out
- Efficiency of activating SKR compared with mosquito peptide SK2 ([1]; SKR-CHO-K1, Figure 6): probably less efficiently than the mosquito peptide SK2
- Calcium response in rat pancreatic acini [4]: robust calcium oscillations

Molecule: FDDY(SO3H)GHMRF [SK1]
- Reversibility of stimulation upon wash-out in perifused SKR-CHO-K1 cells [1]: long‐lasting even after wash‐out
- Calcium response in SKR-CHO-K1 cells ([1]; SK1 300 pM): did not elicit any change in calcium levels
- Calcium response in SKR-CHO-K1 cells ([1]; SK1 at 1, 3, 10, and 30 nM (all)): robust calcium spikes
- Onset (lag time) of cytosolic calcium oscillations in SKR-CHO-K1 cells [1]: significant lag time
- EC50 ([1]; read-out: EC50, calcium spikes (area under the peaks above baseline, per 10 min), SK1, SKR-CHO-K1, Fura-2 F340/F380, monophasic dose-response, N = 5-7): 1180 pM
- Calcium response in parental CHO-K1 cells [5]: no effect
- Prolongation of feeding, comparison with SK2 at same concentration ([6]; SK1 200 μM): significantly less active
- SK mRNA expression vs DEPC water control [7]: decrease significantly
- SKR mRNA expression vs DEPC water control [8]: No difference

Molecule: GGEGEQFDDY(SO3H)GHMRF [SK2]
- Reversibility of stimulation upon wash-out in perifused SKR-CHO-K1 cells [1]: long‐lasting even after wash‐out
- Calcium response in SKR-CHO-K1 cells ([1]; SK2 100 pM): did not stimulate any increases in calcium concentration
- Calcium response in SKR-CHO-K1 cells ([1]; SK2 3 nM alone (parallel to antagonist experiment)): strong calcium oscillations
- Calcium response in SKR-CHO-K1 cells ([1]; SK2 at 300 pM, 1, 3, 10, and 30 nM (all)): lasting calcium oscillations
- Onset (lag time) of cytosolic calcium oscillations in SKR-CHO-K1 cells [1]: significant lag time
- EC50 ([1]; read-out: EC50, calcium oscillations (areas under the peak above baseline per 10 min), SK2, SKR-CHO-K1, Fura-2 F340/F380, N = 5-8): 251 pM
- Calcium response in parental CHO-K1 cells [5]: no effect
- Blood intake vs control ([2]; SK2 50 μM (50 pmol in 1 μL), thoracic injection, 30 per group): no significant difference
- Prolongation of time to complete a blood meal, vs DEPC water and among peptides ([6]; SK1, SK2 at 200 μM, SK1 + SK2 at 100 μM each): stronger prolongation than SK1
- SK mRNA expression vs DEPC water control [7]: decrease significantly
- SKR mRNA expression vs DEPC water control [8]: No difference
- Pre-blood meal body weight among groups [3]: No difference
- Body weight after injection at different doses ([3]; SK2 50, 100, 150 μM (Figure 3E left)): no changes in body weight
